# In article PMC3960632 (British Journal of Cancer, 2014):
# Key:
# [1] = test system: recombinant AKR1C1-4; conditions: ref Hebert et al, 2013; cited from earlier work
# [2] = test system: primary CLL cells; assay: Primary CLL cell apoptosis; type: cell-based, human; conditions: 24 h; 0.5 mM BEZ, 5 μM MPA, 5.1 μM 4-MDDT; n=4 samples
# Procedure, shortened: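 Patient blood mononuclear cells isolated on Ficoll, with consent and ethical approval. Co-cultured 10:1 on non-CD40L-expressing L-cell fibroblast stroma in 96-well plates. Treated in triplicate for 24 h against solvent control. Viability read by annexin V/propidium iodide staining and flow cytometry; n=4 patient samples ± s.e.m.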
# [3] = test system: HL-60, K562 and KG1a AML cell lines; assay: Cumulative cell counts / viability of AML cell lines; type: cell-based; conditions: 7 days, 5 μM MPA, 50 μM 4-MDDT
# Procedure, shortened: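 HL60, K562 and KG1a cells kept in RPMI-1640 with L-glutamine, 10% heat-inactivated FBS and penicillin/streptomycin at 37 °C, 5% CO2, passaged every 2 days at 0.25–1.5 × 10^6 cells/ml. Treated 7 days at 1 × 10^4 cells/well or 0.25 × 10^6 cells/ml in flasks, with DMSO/ethanol solvent controls. Cumulative viable counts by manual counting or flow cytometry with viable gates and counting beads. Mean of ≥3 experiments ± s.e.m.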
# [4] = test system: HL-60 cells; assay: HL-60 differentiation; type: cell-based; conditions: 5 μM MPA, 50 μM 4-MDDT
# Procedure, shortened: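 HL-60 cells grown in RPMI-1640 with 10% heat-inactivated FBS at 37 °C, 5% CO2. Treated 7 days and re-fed and re-treated every 2 days, with solvent controls. At day 7, PE-CD11b staining read by flow cytometry, mean of ≥3 experiments ± s.e.m. Cytospins from 75–100 μl of culture were air-dried, methanol-fixed and Jenner–Giemsa stained for morphology.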
# [5] = molecular target: T1, recombinant AKR1C3 (Homo sapiens, UniProt P42330); assay: AKR1C-diaphorase; type: biochemical; conditions: freshly prepared solution
# T1 sequence (P42330 1-323): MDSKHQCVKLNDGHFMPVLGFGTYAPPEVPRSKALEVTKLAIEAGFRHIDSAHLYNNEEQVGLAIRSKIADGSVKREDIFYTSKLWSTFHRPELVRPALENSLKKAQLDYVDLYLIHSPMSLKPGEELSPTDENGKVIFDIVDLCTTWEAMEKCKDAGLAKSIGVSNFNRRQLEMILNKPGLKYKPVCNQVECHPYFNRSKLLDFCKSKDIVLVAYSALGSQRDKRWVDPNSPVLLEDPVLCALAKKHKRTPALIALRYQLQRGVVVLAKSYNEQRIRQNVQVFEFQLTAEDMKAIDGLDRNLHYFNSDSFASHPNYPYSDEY
# [6] = Stability of the DMSO solution; type: physicochemical; conditions: solution in DMSO
compound,measurement,setting,value
"O=C(O)c1cccc(S(=O)(=O)N2CCc3ccccc3C2)c1 [A1, 3-(3,4-dihydro-1H-isoquinoline-2-sulphonyl)-benzoic acid]",AKR1C3 selectivity in the CRT screen,[1],AKR1C3-selective inhibitors
"O=C(N1CCOCC1)N1CCN(c2ccc(Cl)cc2)CC1 [A9, [4-(4-chloro-phenyl)-piperazin-1-yl]-morpholin-4-yl-methanone]",AKR1C3 selectivity in the CRT screen,[1],AKR1C3-selective inhibitors
"CC(C)(Oc1ccc(CCNC(=O)c2ccc(Cl)cc2)cc1)C(=O)O [BEZ, bezafibrate]","apoptosis of CLL cells, single agent",[2],neither BEZ nor MPA as single agents markedly increased apoptosis
"CC(=O)O[C@]1(C(C)=O)CC[C@H]2[C@@H]3C[C@H](C)C4=CC(=O)CC[C@]4(C)[C@H]3CC[C@@]21C [MPA, medroxyprogesterone acetate]",AML cell killing when combined with BEZ,"[3]; with 0.5 mM BEZ, NCI compounds at 10 times the IC50, 10 μM A1/A6/A9",greatly enhanced AML cell killing
same,"anti-proliferative effect, agent alone",[3]; NCI compounds at 10 times the IC50,moderate but statistically anti-proliferative effect
same,HL-60 cell differentiation in response to ATRA,"[4]; day 7, with 10 nM ATRA",promoted the differentiation of HL-60 cells
same,"HL-60 cell differentiation (CD11b, phenotypic changes) combined with BEZ","[4]; day 7, with 0.5 mM BEZ",strongly promoted HL-60 cell differentiation
same,"apoptosis of CLL cells, single agent",[2],neither BEZ nor MPA as single agents markedly increased apoptosis
CN(C)[C@@H]1C(O)=C(C(N)=O)C(=O)[C@@]2(O)C(O)=C3C(=O)c4c(O)cccc4[C@@](C)(O)[C@H]3C[C@@H]12 [tetracycline],AKR1C3-inhibitory activity,[5],no AKR1C3-inhibitory activity
same,chemical stability,[6],rapid conversion of the dissolved tetracycline to an unknown breakdown product
